# Screening results as filed in PubChem.
# An excerpt weighted towards active compounds, which were near 4.4% of everything screened.
# MPTP block = blocks calcium-induced mitochondrial swelling. inhibition, % at 10 µM. actives 1.4% (n = 360,000). AID 602449. isolated mouse mitochondria, Ca2+ swelling absorbance, 30 min;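 active = inhibition of 50% or more, scaled per plate between neutral and stimulator controls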;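 note: 0% = DMSO wells given calcium and 100% = 1 mM EGTA wells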
# EBI2 antag = antagonists of human EBI2 receptor; P32249; inhibition, % at 5 µM; EBI2 beta-arrestin recruitment, luminescence, 7a,25-OHC stimulated; AID 651636; actives 0.81% (n = 360,000); in the data active = inhibition above about 38%;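 note: enzyme fragment complementation signal reports receptor beta-arrestin coupling in cells; 0% = agonist plus DMSO wells and 100% = wells without agonist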
# Target sequence (P32249 whole entry, looked up, the tested form may be a part): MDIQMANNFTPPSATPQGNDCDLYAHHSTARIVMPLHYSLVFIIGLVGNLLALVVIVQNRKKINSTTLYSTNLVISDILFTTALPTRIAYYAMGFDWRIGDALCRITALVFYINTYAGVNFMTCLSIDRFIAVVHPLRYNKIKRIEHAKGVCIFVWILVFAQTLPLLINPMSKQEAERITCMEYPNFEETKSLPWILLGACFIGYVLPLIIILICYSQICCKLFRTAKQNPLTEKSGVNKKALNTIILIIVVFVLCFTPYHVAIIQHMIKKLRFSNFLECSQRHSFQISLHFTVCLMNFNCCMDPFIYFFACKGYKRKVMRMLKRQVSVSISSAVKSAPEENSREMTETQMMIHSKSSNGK
# NR3A LBD binder = modulates the human NR3A ligand-binding domain. NR3A LBD differential scanning fluorimetry, Tm shift; 0% = protein alone, 100% = glycine-bound protein. actives 2.5% (n = 340,000). Tm shift relative to glycine control, % at 25 µM;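 active = melting temperature shift of at least 10% of the positive control shift, at one fixed dose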
# SENP1 inh = blocks the human SENP1 SUMO protease catalytic domain; recombinant SENP1 catalytic domain, CyPet-SUMO1-YPet FRET cleavage; inhibition, % at 10 µM; actives 0.21% (n = 360,000); AID 624204;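 active = inhibition at least 30% at 10 µM, raw YFP signal under a set limit, fluorescence ratio 0.5 to 1.5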;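 note: 0% = enzyme with DMSO and 100% = no enzyme wells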
# Target sequence (Q9P0U3 419-644 limits assumed): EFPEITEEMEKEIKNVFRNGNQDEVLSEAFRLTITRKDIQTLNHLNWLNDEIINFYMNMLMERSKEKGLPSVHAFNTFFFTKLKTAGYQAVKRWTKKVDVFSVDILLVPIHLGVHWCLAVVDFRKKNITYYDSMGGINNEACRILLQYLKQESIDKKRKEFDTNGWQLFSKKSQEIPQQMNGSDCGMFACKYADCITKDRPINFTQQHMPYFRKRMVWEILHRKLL
#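 Material – human SENP1 catalytic domain · Input – SENP1 enzyme, 20 pM final · Compound dosing – single concentration of 10 µM compound, 0.5% DMSO final · Timing – enzyme reaction for 50 min at room temperature, dark · Measured by – FRET fluorescence in CFP and YFP emission channels · Control set – no-enzyme wells low, DMSO-plus-enzyme wells high control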
# Rh123 counter = Rhodamine 123 counter-screen of mitochondrial pore hits. actives 78% (n = 5,000). shares compounds with MPTP block. inhibition, % at 10 µM. isolated mitochondria, membrane potential, Rhodamine 123 fluorescence; in the data active = inhibition above about 22%;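 note: 0% = DMSO vehicle and 100% = positive control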
# MPTP swell DR = dose response confirmation of mitochondrial permeability transition pore inhibitors; shares compounds with MPTP block; actives 58% (n = 780); IC50, µM; isolated mitochondria swelling, absorbance; in the data active = IC50 below about 20 µM
# MPTP cs DR = MPTP inhibitor counter-screen activity, dose response; shares compounds with MPTP block; IC50, µM; AID 651564; isolated mitochondria counterscreen, fluorescence read-out; actives 49% (n = 780); in the data active = IC50 below about 80 µM
# Active calls of the source: *; i = inactive; . = not tested or not shown.
SMILES,MPTP block,EBI2 antag,NR3A LBD binder,SENP1 inh,Rh123 counter,others
Cc1cccc(-n2c(-c3csc(C(C)C)c3)n[nH]c2=S)c1,-4,-6,-2,0,.,
COc1ccc(C(=O)Nc2sc3c(c2C(=O)O)CC(C)(C)OC3)cc1,0,-14,1,3,.,
CCOc1cccc(CNCCO)c1OCc1ccc(Cl)cc1Cl,94*,-4,-6,0,2,MPTP swell DR=4.5*;MPTP cs DR=20*
CSCCC(NC(=O)COc1ccccc1)C(=O)N1CCN(c2ccccc2O)CC1 (stereo not drawn),-1,7,3,1,.,
Cc1ccc(C(c2c(NC(=O)c3ccco3)sc(C)c2C)N2CCOCC2)cc1 (stereo not drawn),0,20,.,6,.,
CCn1c(N)nc2c1c(=O)n(C)c(=O)n2C,-1,3,-1,-1,.,
O=C(NCCO)c1cccc(-c2cnc3c(Nc4cccc(OC(F)(F)C(F)F)c4)nccn23)c1,1,40,.,-11,.,
CCCCCCNCC(=O)N1CCC(Cc2ccccc2)CC1,86*,4,-2,0,-3,MPTP swell DR=11*;MPTP cs DR=45*
CCOC(=O)c1ccc(S(=O)(=O)Nc2ccc3cn[nH]c3c2)cc1,55*,2,-5,0,39*,
O=C(NNc1nc2ccc(F)cc2s1)c1cccc(F)c1,92*,3,-11,2,76*,
O=C(CN1C(=O)CCS(=O)(=O)c2ccccc21)Nc1ccc(F)cc1,-2,-6,7,-1,.,
Cc1cccc(-n2ncc3c2CCCC3NC(=O)c2ccncc2)c1C (stereo not drawn),86*,-4,.,2,90*,
Cc1ccccc1OCCCCc1c(C)n[nH]c1C,101*,9,0,-1,98*,
O=C(NCc1cn(-c2ccccc2)nc1-c1ccccc1)c1ccc([N+](=O)[O-])cc1,53*,20,1,0,63*,
C=CC(=O)N1C/C(=C/c2ccccc2)C(=O)/C(=C\c2ccccc2)C1,0,39,1,-2,.,
Cc1nc2ccccc2c(=O)n1/N=C/c1c(O)ccc2ccccc12,-1,12,-6,-22,.,
COC(=O)COc1ccc(S(=O)(=O)NCc2ccncc2)cc1,85*,-5,1,1,87*,
Cc1cc(C)n(-c2ccc(C(=O)NC3CCCCC3)cc2)n1,1,-4,0,-1,.,
CC1CN(C(=O)c2ccc(NS(=O)(=O)c3ccc(F)c(F)c3)cc2)CC(C)O1 (stereo not drawn),0,-10,-1,0,.,
Cc1ccc(S(=O)(=O)NNC2CC(=O)N(c3ccc(Br)cc3)C2=O)cc1 (stereo not drawn),6,-27,-1,2,.,
CCCCCc1nc2sc3c(c2c(=O)n1NC(=O)c1ccc([N+](=O)[O-])cc1)CC(C)(C)OC3,90*,5,12*,4,76*,
CC(C)c1ccccc1NC(=O)C1CN(S(=O)(=O)c2ccccc2)CCN1S(=O)(=O)c1ccccc1 (stereo not drawn),5,17,2,2,.,
COc1ccc(C=NNc2ccc([N+](=O)[O-])cc2S(=O)(=O)Nc2ccccc2C(=O)O)cc1OC,60*,9,31*,-30,37*,
O=C(COc1ccccc1)NC(NC(=S)Nc1ccccc1O)C(Cl)(Cl)Cl (stereo not drawn),73*,4,5,-1,74*,
O=C(Nc1ccc(OC(F)F)c(Cl)c1)Nc1ccc2c(c1)OCO2,92*,18,35*,0,88*,
SMILES,MPTP block,EBI2 antag,NR3A LBD binder,SENP1 inh,Rh123 counter,others
COc1cc(/C=C/c2sc3ccccc3[n+]2CCCS(=O)(=O)[O-])ccc1O,56*,13,0,67,-11,
O=C(CSc1nc2ccc([N+](=O)[O-])cc2[nH]1)c1ccc2ccccc2c1,99*,-5,23*,4,68*,
O=C(c1ccc(-c2ccccc2Cl)o1)N1CCN(S(=O)(=O)c2cccs2)CC1,0,12,-2,1,.,
CCc1nc(Nc2ccncc2)c2oc3ccccc3c2n1,0,3,2,0,.,
CSCCC(NC(N)=O)C(=O)Nc1ccc(F)c(Cl)c1 (stereo not drawn),64*,4,0,2,80*,
CCOC(=O)c1sc(-c2ccccc2)cc1NC(=O)Nc1ccc([N+](=O)[O-])cc1,87*,25,6,3,-5,MPTP swell DR=i;MPTP cs DR=<2.5*
S=C(NNc1ccnc2cc(Cl)ccc12)Nc1ccc(Cl)cc1Cl,101*,6,15*,-33,73*,
Cc1cc(C)cc(C(=O)N(NC(=O)Nc2ccc(Cl)cc2)C(C)(C)C)c1,97*,-11,3,2,98*,
O=C(N/N=C/c1cc(Br)cc(Br)c1O)c1cccc(S(=O)(=O)N2CCOCC2)c1,69*,2,-1,-36,-5,
COc1cc2c(cc1OC)C(C)N(C(=O)c1c(C)noc1C)CC2 (stereo not drawn),-1,2,1,-3,.,
CCCCc1c(-c2ccccc2Br)ncn1CCc1ccccc1OC,27,27,.,-2,.,
O=C(Nc1cccnc1Cl)c1cc(-c2cccc(O)c2)on1,81*,-6,-22,1,-7,MPTP swell DR=>100;MPTP cs DR=>80
COc1ccccc1N(CC(=O)NC(C)C)S(=O)(=O)c1cccs1,1,0,-4,1,.,
C=CCS/C(N)=N\N=C\c1cc(Br)cc([N+](=O)[O-])c1O,53*,1,4,4,51*,
COc1ccccc1CNC(=O)C1CCN(S(=O)(=O)c2ccc3c(c2)C(C)(C)C(=O)N3C)CC1,1,-2,0,-1,.,
COc1ccc(OC)c(C(=O)CCCC(=O)c2cc(OC)ccc2OC)c1,1,-7,-1,2,.,
COc1ccc(C(CNC(=O)c2ccc(NS(=O)(=O)c3ccc(F)c(C)c3)cc2)N2CCCC2)cc1 (stereo not drawn),-2,6,0,-11,.,
CN(C)CCOC(C1CCCCC1)C1CCCCC1,74*,1,-2,2,-3,MPTP swell DR=15*;MPTP cs DR=>80
COc1ccc(/C=C/C(=O)Nc2ccccc2C(=O)NCC(c2ccc(OC)cc2)N(C)C)cc1 (stereo not drawn),76*,22,3,0,-5,MPTP swell DR=12*;MPTP cs DR=>80
O=[N+]([O-])c1ccc(/C=C/c2nc3ccc([N+](=O)[O-])cc3[nH]2)cc1,98*,19,6,5,64*,
Cc1ccccc1NC(=S)NCc1ccc2[nH]c3c(c2c1)CCCC3,1,18,3,-58,.,
COC(=O)c1cc2c(s1)-c1ccccc1OC2,-1,-6,5,-24,.,
CCOC(=O)N1CCN(C(=O)C2CCCN(S(=O)(=O)c3ccc(C)cc3)C2)CC1 (stereo not drawn),-2,1,-3,1,.,
CCCCCn1nc(C(=O)OCc2nnc(-c3ccccc3)o2)c2ccccc2c1=O,2,-6,-1,1,.,
Cn1cc(S(=O)(=O)N2CCc3ccccc32)cc1C(=O)NC(C)(C)C,50*,-7,-1,1,80*,
CCCCCc1c(-c2ccccc2OC)ncn1CCc1ccccc1OC,81*,20,.,1,113*,
CCOC(=O)c1sc(NC(=O)Nc2cccc(Cl)c2)cc1C,79*,15,24*,1,49*,
